Reference: ChEMBL document CHEMBL1240353 (Antimicrob Agents Chemother, 2010)
Converted amounts (≈) assume the structure as drawn. The source made the active and inactive calls. The rule behind the calls is not given here.

What was measured:
Enterococcus faecium [1] = experiment: Antimicrobial activity against penicillin-resistant Enterococcus faecium D63r by microdilution method; type: functional
[2] = Inhibition of PBP1 in penicillin-resistant Enterococcus faecium D63r membranes assessed as inhibition of fluorescent ampicillin binding after 20 mins at 37 degC
Method in brief: (§1)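 Competition assay on purified membrane preparations (300 μg protein). Membranes preincubated 20 min at 37°C with increasing β-lactam concentrations, then 1 h at 37°C with saturating 25 μM fluorescent ampicillin. Proteins resolved by SDS-PAGE and fluorography. IC50 is the concentration inhibiting 50% of fluorescent ampicillin labelling relative to a drug-free control.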

[3] = Inhibition of PBP2 in penicillin-resistant Enterococcus faecium D63r membranes assessed as inhibition of fluorescent ampicillin binding after 20 mins at 37 degC; method in brief: as §1
[4] = Inhibition of PBP3 in penicillin-resistant Enterococcus faecium D63r membranes assessed as inhibition of fluorescent ampicillin binding after 20 mins at 37 degC; method in brief: as §1
[5] = Inhibition of PBP4 in penicillin-resistant Enterococcus faecium D63r membranes assessed as inhibition of fluorescent ampicillin binding after 20 mins at 37 degC; method in brief: as §1
[6] = Inhibition of PBP5 in penicillin-resistant Enterococcus faecium D63r membranes assessed as inhibition of fluorescent ampicillin binding after 20 mins at 37 degC; method in brief: as §1
[7] = Inhibition of PBP6 in penicillin-resistant Enterococcus faecium D63r membranes assessed as inhibition of fluorescent ampicillin binding after 20 mins at 37 degC; method in brief: as §1
Enterococcus faecium [8] = experiment: Antimicrobial activity against Enterococcus faecium D63 by microdilution method; type: functional
Enterococcus faecium [9] = experiment: Antimicrobial activity against penicillin-resistant Enterococcus faecium D63r assessed as bacterial killing at 4 times MIC by time kill curve method; type: functional, organism-based
Enterococcus faecium [10] = experiment: Antimicrobial activity against Enterococcus faecium D63 assessed as bacterial killing at 4 times MIC by time kill curve method; type: functional, organism-based
Method in brief: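 Survivors counted at 0, 4 and 24 h of incubation at 37°C by plating serial dilutions (at least 10-fold, to limit carryover).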

[11] = Inhibition of PBP1 in wild type Enterococcus faecium D63 membranes assessed as inhibition of fluorescent ampicillin binding after 20 mins at 37 degC
[12] = Inhibition of PBP2 in wild type Enterococcus faecium D63 membranes assessed as inhibition of fluorescent ampicillin binding after 20 mins at 37 degC; method in brief: as §1
[13] = Inhibition of PBP3 in wild type Enterococcus faecium D63 membranes assessed as inhibition of fluorescent ampicillin binding after 20 mins at 37 degC
[14] = Inhibition of PBP4 in wild type Enterococcus faecium D63 membranes assessed as inhibition of fluorescent ampicillin binding after 20 mins at 37 degC
[15] = Inhibition of PBP5 in wild type Enterococcus faecium D63 membranes assessed as inhibition of fluorescent ampicillin binding after 20 mins at 37 degC; method in brief: as §1
[16] = Inhibition of PBP6 in wild type Enterococcus faecium D63 membranes assessed as inhibition of fluorescent ampicillin binding after 20 mins at 37 degC; method in brief: as §1
Enterococcus faecium [17] = experiment: Inhibition of Enterococcus faecium low-affinity PBP5fm assessed as rate constant for enzyme acylation by spectrophotometry
Method in brief: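 Soluble PBP 5fm (N-terminal membrane anchor removed), overproduced and purified without molecular sieve step. β-lactam ring opening followed at 319 nm, 30°C, 10 mM phosphate pH 7.0, 10 μM enzyme, across drug concentrations. Pseudo-first-order ka fitted from absorbance traces. k+2/K taken from slope of ka versus concentration.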

Staphylococcus aureus = experiment: Inhibition of Staphylococcus aureus PBP2a assessed as rate constant for enzyme acylation by spectrophotometry

| Compound | MIC (Enterococcus faecium [1]) [mg/L] | IC50 [2] [mg/L] | IC50 [3] [mg/L] | IC50 [4] [mg/L] | IC50 [5] [mg/L] | IC50 [6] [mg/L] | IC50 [7] [mg/L] | MIC (Enterococcus faecium [8]) [mg/L] | inhibition (Enterococcus faecium [9]) | inhibition (Enterococcus faecium [10]) | IC50 [11] [mg/L] | IC50 [12] [mg/L] | IC50 [13] [mg/L] | IC50 [14] [mg/L] | IC50 [15] [mg/L] | IC50 [16] [mg/L] | INH (Enterococcus faecium [17]) [M⁻¹ s⁻¹] | INH (Staphylococcus aureus) [M⁻¹ s⁻¹] |
| --- | --- | --- | --- | --- | --- | --- | --- | --- | --- | --- | --- | --- | --- | --- | --- | --- | --- | --- |
| CC(C)(O/N=C(\C(=O)N[C@@H]1C(=O)N2C(C(=O)[O-])=C(C[n+]3ccccc3)CS[C@H]12)c1csc(N)n1)C(=O)O [CEFTAZIDIME] | > 100 | 0.9 (≈ 1.65 µM) | 0.5 (≈ 0.915 µM) | 0.04 (≈ 0.0732 µM) | > 200 | > 200 | > 50 |  |  |  |  |  |  |  |  |  |  |  |
| CC1(C)S[C@@H]2[C@H](NC(=O)[C@H](N)c3ccccc3)C(=O)N2[C@H]1C(=O)O [AMPICILLIN] | 125 (≈ 358 µM) |  |  |  |  |  |  | 15 (≈ 42.9 µM) |  |  |  |  |  |  |  |  |  |  |
| Nc1nc(/C(=N/O)C(=O)N[C@@H]2C(=O)N3C(C(=O)O)=C(/C=C4\CCN([C@@H]5CCNC5)C4=O)CS[C@H]23)ns1 [CEFTOBIPROLE] | 8 (≈ 15 µM) | 0.7 (≈ 1.31 µM) | 0.2 (≈ 0.374 µM) | 0.5 (≈ 0.935 µM) | 1.8 (≈ 3.37 µM) | 1 (≈ 1.87 µM) |  | 2 (≈ 3.74 µM) | Active | Active | 0.6 (≈ 1.12 µM) | 0.2 (≈ 0.374 µM) | 0.6 (≈ 1.12 µM) | 1.5 (≈ 2.81 µM) | 0.7 (≈ 1.31 µM) | > 16 | 110 | 8900 |
| CC1(C)S[C@@H]2[C@H](NC(=O)Cc3ccccc3)C(=O)N2[C@H]1C(=O)O [PENICILLIN G] | 70 (≈ 209 µM) | 1.6 (≈ 4.78 µM) | 0.06 (≈ 0.179 µM) | 0.6 (≈ 1.79 µM) | 8 (≈ 23.9 µM) | 55 (≈ 164 µM) | 2 (≈ 5.98 µM) | 5 (≈ 15 µM) | Active | Active | 0.9 (≈ 2.69 µM) | 0.1 (≈ 0.299 µM) | 1.3 (≈ 3.89 µM) | 10 (≈ 29.9 µM) | 75 (≈ 224 µM) | 1.5 (≈ 4.49 µM) | 15 |  |
| CO/N=C(\C(=O)N[C@@H]1C(=O)N2C(C(=O)[O-])=C(C[N+]3(C)CCCC3)CS[C@H]12)c1csc(N)n1 | > 100 | 1.7 (≈ 3.54 µM) | 0.6 (≈ 1.25 µM) | 0.5 (≈ 1.04 µM) | > 200 | > 200 | > 50 |  |  |  |  |  |  |  |  |  |  |  |
